# Counter-ions that a name gives are not always drawn.
# Assays:
# [1] = (§1) Cytotoxicity against human HL cells assessed as cell viability at 50 uM after 72 hrs by resazurin dye based fluorescence assay relative to control; details: HL cells, read-out: Activity
# Procedure, shortened: (§2)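 HL cells grown overnight to confluence, then exposed to compound at 50 μM for 72 h at 37 °C, four parallel replicates. Read-out after 2 h with 20 μM resazurin in PBS, fluorescence at 570/590 nm (ex/em). Viability % is relative to cells in 0.25% DMSO medium. Usnic acid 50 μM as positive control.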
# [2] = tested on: Chlamydia pneumoniae; test: Antichlamydial activity against Chlamydia pneumoniae K7 infected in HL cells assessed as chlamydial inhibition at 50 uM after 70 hrs by fluorescent microscopic analysis; type: functional
# Procedure, shortened: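 Confluent HL cells infected with C. pneumoniae K7 at MOI 0.3 in medium with 1 μg/mL cycloheximide, centrifuged 500 rpm 1 h, then held at 37 °C for 1 h. At 2 h, compound added at 50 μM or DMSO vehicle. After 70 h at 37 °C, inclusions stained and counted in four fields per coverslip under a fluorescence microscope (20×). Inhibition % is relative to mean vehicle counts.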
# [3] = tested on: HL; test: as §1; details: hl, 72 h, 50 µM; procedure, shortened: as §2
# [4] = tested on: Chlamydia pneumoniae; test: Antichlamydial activity against Chlamydia pneumoniae K7 infected in HL cells after 70 hrs by fluorescent microscopic analysis; type: functional, organism-based; details: for IC50: K7, HL, 70 h; for MIC90: K7, 70 h
# Procedure, shortened: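 HL cells grown to confluence, infected with C. pneumoniae K7 at MOI 0.3 in medium with 1 μg/mL cycloheximide, centrifuged 500 rpm 1 h, then 37 °C 1 h. At 2 h, inoculum replaced by cycloheximide medium with compound at 12 concentrations from 1 nM to 100 μM. Incubated 70 h at 37 °C, stained, and inclusions counted by fluorescence microscopy. Three runs; IC50 from variable-slope sigmoidal fit. Azithromycin 20 nM as positive control.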
MIC90 [4] [µM],Structure (SMILES),"viability at 72 h, 50 µM [1] [%]",inhibition at 50 µM [2] [%],Activity [3],IC50 [4] [µM]
–,CC1=CC(=O)C2=C(C)CC[C@@H]3[C@H](OC(=O)[C@H]3C)[C@@H]12 [DESACETOXYMATRICARIN],93.9,30.1,–,–
–,O=c1cc(-c2ccccc2)oc2cc(O)cc(O)c12 [CHRYSIN],–,–,Toxic,–
–,C[C@@H]1O[C@@H](OC[C@H]2O[C@@H](Oc3cc(O)c4c(c3)O[C@H](c3ccc(O)c(O)c3)CC4=O)[C@H](O)[C@@H](O)[C@@H]2O)[C@H](O)[C@H](O)[C@H]1O [ERIOCITRIN],75.2,8.6,–,–
–,O=c1c(O[C@@H]2O[C@H](CO)[C@@H](O)[C@H](O)[C@H]2O)c(-c2ccc(O)c(O)c2)oc2cc(O)cc(O)c12 [ISOQUERCETIN],95.8,38,–,–
–,COc1ccc([C@@H]2CC(=O)c3c(O)cc(O[C@@H]4O[C@H](CO[C@@H]5O[C@@H](C)[C@H](O)[C@@H](O)[C@H]5O)[C@@H](O)[C@H](O)[C@H]4O)cc3O2)cc1O [HESPERIDIN],101,26.8,–,–
–,COc1ccc2ccc(=O)oc2c1CC=C(C)C [OSTHOLE],–,–,Toxic,–
–,C[C@@]1(CO)[C@H](O)CC[C@@]2(C)[C@H]1CC[C@H]1C[C@@H]3C[C@@]12CC[C@]3(O)CO [APHIDICOLIN],92.3,-3.8,–,–
–,CCCCC[C@H](O)/C=C/C1=C(CCCCCCC(=O)O)C(=O)CC1 [PROSTAGLANDIN B1],109,39.8,–,–
–,O=c1oc2cc(O)ccc2c2oc3cc(O)ccc3c12 [COUMESTROL],96.3,0,–,–
–,CCC1=CC2CN3CCc4c([nH]c5ccccc45)[C@@](C(=O)OC)(C2)C13,88.9,68.1,–,52.6
–,O=C1Nc2ccccc2/C1=C1/Nc2ccccc2C1=O [INDIRUBIN],92.5,2,–,–
–,C=C[C@](C)(O)CC[C@H]1C(=C)CC[C@H]2C(C)(C)CCC[C@]12C,88.6,60,–,35.5
–,O=C1C[C@@H](c2ccc(O)c(O)c2)Oc2c1ccc(O[C@@H]1O[C@H](CO)[C@@H](O)[C@H](O)[C@H]1O)c2O [FLAVANOMAREIN],82.6,22.1,–,–
–,CC1=C2C(=O)[C@H]3[C@@H](CC=C4C[C@@H](O)CC[C@@]43C)[C@@H]2CC[C@]12O[C@@H]1C[C@H](C)CN[C@H]1[C@H]2C [JERVINE],89.3,74.8,–,25.6
–,COc1ccc(C(=O)OC2C[C@H]3CC[C@H](C2)N3C)cc1OC (stereo not given in full) [CONVOLVAMINE HYDROCHLORIDE],78.8,21.1,–,–
–,OC[C@@H]1CCCN2CCCC[C@H]12 [LUPININE],98.7,28.2,–,–

MIC90 [4] [µM],Structure (SMILES),"viability at 72 h, 50 µM [1] [%]",inhibition at 50 µM [2] [%],Activity [3],IC50 [4] [µM]
–,CC(=O)N[C@H]1CN2CC[C@H](O)[C@@H]2[C@@H](O)[C@@H]1O,86.6,59.8,–,67.2
–,Cn1c(-c2ccc3c(c2)OCO3)cc(=O)c2ccccc21 [GRAVEOLINE],100,5.3,–,–
–,c1ccc2c3c([nH]c2c1)CNCC3 [TRYPTOLINE],84.8,4.9,–,–
–,COc1cc(/C=C/c2ccccc2)oc(=O)c1 [DESMETHOXYYANGONIN],89.8,35.7,–,–
–,C=C1CC[C@H]2O[C@]2(C)CC[C@@H]2[C@@H]1CC2(C)C [(-)-CARYOPHYLLENE OXIDE],107,35.7,–,–
–,COc1ccc2c(c1)[nH]c1c(C)nccc12 [HARMINE HYDROCHLORIDE],87.3,26,–,–
–,C/C=C(/C)C(=O)O[C@H]1CC[C@@]2(C)[C@@H]3CC[C@H]4[C@]5(O)C[C@H](O)[C@@]6(O)[C@@H](CN7C[C@@H](C)CC[C@H]7[C@@]6(C)O)[C@]5(O)C[C@@]42O[C@]13O [CEVADINE],98.6,39,–,–
–,C[C@@H]1C[C@@H]([C@H](O)CC2CC(=O)NC(=O)C2)C(=O)[C@@H](C)C1 [CYCLOHEXIMIDE],66.4,–,–,–
1.38,CC1COc2c(N3CCN(C)CC3)c(F)cc3c(=O)c(C(=O)O)cn1c23 (stereo not given) [OFLOXACIN],–,–,–,–
–,OC1c2ccccc2N=C2CCCN21 (stereo not given) [PEGANOLE],95.2,66.2,–,35.1
–,O=C1c2c(O)cc(O)cc2O[C@H](c2ccc(O)c(O)c2)[C@H]1O [(+)-TAXIFOLIN],95.2,13.4,–,–
–,O[C@H]1CCN2Cc3ccccc3N=C12 [VASICINE],102,-1.4,–,–
1,COc1c(C)c2c(c(O)c1C/C=C(\C)CCC(=O)O)C(=O)OC2 [MYCOPHENOLIC ACID],86.6,98,–,0.31
–,COc1c(O)c2c(=O)cc(OC)c3c4c(OC)cc(=O)c5c(O)c(OC)c6c(c(c1CC(C)(O)C6C(C)=O)c23)c54 (stereo not given),-0.3,–,–,–
–,CC(C)=CCC[C@](C)(O)[C@H]1CC[C@]2(C)[C@@H]1CC[C@@H]1[C@@]3(C)CCC(=O)C(C)(C)[C@@H]3CC[C@]12C [DIPTEROCARPOL],32.1,–,–,–
–,Oc1cc(O)c2c(c1)O[C@H](c1ccc(O)c(O)c1)[C@H](O)C2 [(-)-EPICATECHIN],93.4,41.7,–,–
